High-throughput results as filed in PubChem.
TAAR1 antagonist: antagonists of human TAAR1; Q96RJ0; CHO RD-HGA16 TAAR1, Fluo-8 calcium fluorescence, antagonist; inhibition, % at 3 µM; 1.5% of 360,000 active; AID 624466;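 active means inhibition above a per-plate cutoff, the mean inhibition of test compounds on that plate plus 3 SD, cut at about 49% in these data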;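 further: 0% = DMSO plus EC80 beta-PEA response and 100% = DMSO alone without agonist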
Target sequence (Q96RJ0 whole entry, looked up): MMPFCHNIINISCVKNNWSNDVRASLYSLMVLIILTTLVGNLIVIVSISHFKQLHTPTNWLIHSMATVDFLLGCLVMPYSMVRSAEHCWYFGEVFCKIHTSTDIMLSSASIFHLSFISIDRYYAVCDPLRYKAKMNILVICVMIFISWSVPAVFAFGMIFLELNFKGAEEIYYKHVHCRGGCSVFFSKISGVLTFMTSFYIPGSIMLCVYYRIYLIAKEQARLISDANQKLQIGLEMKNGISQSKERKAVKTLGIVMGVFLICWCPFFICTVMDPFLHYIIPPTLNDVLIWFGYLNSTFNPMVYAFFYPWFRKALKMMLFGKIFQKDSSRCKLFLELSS
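System: CHO RD-HGA16 cells bearing hTAAR1. Reagent: EC80 β-phenethylamine stimulus. Schedule: seeding 17-24 h prior, 75-min 37 °C, 30-min RT dye loading. Signal: Fluo-8 intracellular calcium dye fluorescence, real-time kinetic reads. Read-out: % inhibition from peak post-agonist over basal fluorescence ratio. Benchmarks: vehicle wells and EC80 agonist wells. Replicates: n of 1.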
OXTR ag: agonists of human oxytocin receptor; P30559; activation, % at 3 µM; AID 2435; CHO-OTR cells, Fluo-8 calcium fluorescence; normalized: DMSO 0%, oxytocin 100%; 0.32% of 320,000 active;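 active means activation above the mean of all tested compounds plus 3 SD, cutoff set per screening run, cut at about 20% in these data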;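 further: peak over basal fluorescence ratio from a 100 s FLIPR kinetic read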
Target sequence (P30559 whole entry, looked up): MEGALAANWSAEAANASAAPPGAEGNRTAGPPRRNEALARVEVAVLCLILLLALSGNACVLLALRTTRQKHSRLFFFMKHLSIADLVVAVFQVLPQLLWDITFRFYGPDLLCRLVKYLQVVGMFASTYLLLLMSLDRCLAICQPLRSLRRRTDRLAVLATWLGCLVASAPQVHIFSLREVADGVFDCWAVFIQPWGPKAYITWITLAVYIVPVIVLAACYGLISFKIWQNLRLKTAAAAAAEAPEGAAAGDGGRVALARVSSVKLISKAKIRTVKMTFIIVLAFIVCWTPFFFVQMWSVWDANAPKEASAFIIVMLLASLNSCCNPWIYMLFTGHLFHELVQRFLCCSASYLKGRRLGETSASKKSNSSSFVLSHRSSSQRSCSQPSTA
V1R ag counter: counter-screen for oxytocin receptor agonists: human V1a receptor agonists; P37288; CHO-V1R cells, Fluo-8 calcium fluorescence, agonist mode; 0% DMSO, 100% 3 nM vasopressin; activation, % at 3 µM; 0.25% of 320,000 active;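 active means activation above the mean activation of all tested compounds plus 3 SD, per screening run, cut at about 20% in these data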;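 further: signal is peak over basal fluorescence ratio across a 100 second FLIPR read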
TAAR1 agonist: human TAAR1 agonism | CHO RD-HGA16 TAAR1, Fluo-8 calcium fluorescence; vehicle wells 0%, saturating PEA agonist 100% | activation, % at 3 µM | 0.99% of 360,000 active | AID 624467;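 active means activation above the mean activation of all test compounds in the run plus 3 SD, cut at about 38% in these data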
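System: CHO-derived RD-HGA16 cells with stable Gα16 and human TAAR1. Times: 17-24 h plating, Fluo-8 75 min 37 °C, 30 min RT. Measured by: calcium-sensitive Fluo-8 signal, excitation 470-495, emission 515-575 nm. Read-out basis: % activation relative to PEA EC100 response. Control set: DMSO and PEA EC100. Repeats: no replicates (n 1).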
OXTR potentiator: human OXTR potentiation. CHO-OTR cells, Fluo-8 calcium fluorescence, potentiator mode; 0% = oxytocin EC15, 100% = EC100. AID 2445. P30559. 0.061% of 320,000 active. activation, % at 3 µM;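 active means activation above that plate's cutoff, the mean activation of tested compounds plus 3 SD, cut at about 6.6% in these data, passing the limit was not always enough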;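 further: 100% uses oxytocin at 75 nM as the full agonist control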
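test system = CHO-OTR cells, human receptor | compound = single-point 3.0 µM | schedule = 6 min compound pre-incubation at room temperature, 100 s kinetic read | signal = Fluo-8 no-wash calcium dye fluorescence, excitation 470-495 nm, emission 515-575 nm | repeats = single well per compound, singlicate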
TAAR1 nonsel count: counter-screen for TAAR1 antagonists: nonselective antagonists. inhibition, % at 3 µM. shares compounds with TAAR1 antagonist. 77% of 2,400 active. counterscreen cell line, calcium fluorescence, antagonist mode; in the data active means inhibition above about 22%;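 further: CHO-Ga16 host cells stimulated with ATP at an EC80 level; 0% = agonist EC80 plus vehicle and 100% = vehicle without agonist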
TAAR1 ant conf: human TAAR1 antagonism, confirmed; shares compounds with TAAR1 antagonist; AID 651785; 40% of 2,400 active; TAAR1-expressing cells, fluorescence antagonist read-out; inhibition, % at 3 µM; in the data active means inhibition above about 49%;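 further: CHO-Ga16 host cells challenged with agonist PEA near its EC80; 0% = agonist at EC80 plus vehicle and 100% = vehicle with no agonist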
Ga16 nonsel ag: nonselective Ga16 agonism, counter-screen; activation, % at 3 µM; 18% of 2,400 active; Ga16-expressing cells, calcium fluorescence, agonist counterscreen; shares compounds with TAAR1 antagonist; in the data active means activation above about 12%;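 further: 0% = vehicle wells and 100% = saturating stimulus response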
TAAR1 ag counter: counter-screen for human TAAR1 antagonists: TAAR1 agonists | shares compounds with TAAR1 antagonist | 2% of 2,400 active | hTAAR1 cell line, fluorescence activation, agonist mode | AID 651955 | activation, % at 3 µM; in the data active means activation above about 37%;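 further: CHO cells stably expressing TAAR1 with calcium dye readout; 0% = DMSO vehicle and 100% = full agonist response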
* = called active by the depositor; x = not tested or not shown. In the library only some 2.3% were active in any assay of this set; here they are far more common.

SMILES	TAAR1 antagonist	OXTR ag	V1R ag counter	TAAR1 agonist	OXTR potentiator	TAAR1 nonsel count	TAAR1 ant conf	Ga16 nonsel ag	TAAR1 ag counter
COc1ccc(-c2ccc(CN3C(CC(C)C)C(=O)N(Cc4cn(CCC5OCCCO5)nn4)CCS3(=O)=O)cc2)cc1OC (configuration not stated)	57*	x	x	7	x	24*	33	7	6
COc1ccccc1NC(=O)Cc1csc(NC(=S)Nc2ccc(C)cc2)n1	27	3	3	11	-22	x	x	x	x
O=C(Nc1cccc(S(=O)(=O)N2CCCCCC2)c1)c1ccc(Cl)nc1	54*	7	10	9	-9	27*	37	8	7
COc1ccc(CCN(C)C(=O)c2cc(-c3ccccc3)nc3ccccc23)cc1OC	13	x	x	3	x	x	x	x	x
CCCCCCC(=O)N(O)C1CC(=O)N(c2ccc(Br)cc2)C1=O (configuration not stated)	106*	0	0	-4	-5	12	13	2	1
CC(C)OC(=O)N(C)C[C@@H]1OCc2cnnn2CCCC(=O)N([C@H](C)CO)C[C@H]1C	-10	x	x	2	x	x	x	x	x
COc1ccc(S(=O)(=O)N2CCN(c3nc(-c4cccnc4)nc4ccccc34)CC2)cc1	37	0	3	4	-4	x	x	x	x
Cc1ccccc1NS(=O)(=O)c1ccc(C(=O)N2CCN(c3ccccc3O)CC2)cc1	75*	9	11	19	-16	28*	41	12*	7
Cc1ccc(-n2c(C)cc(/C=N/NC(N)=S)c2C)cc1	90*	-2	0	2	-6	16	91*	8	18
Cc1cc(C)c2nc(NNC(=O)c3cc(-c4cccs4)nc4ccccc34)sc2c1	56*	0	1	16	-8	35*	50*	11	9
CCCOC(=O)C1NC(=O)N2C(C(=O)OCCC)C(C)(C)S[C@H]12 (some centres not stated)	4	0	2	8	6	x	x	x	x
O=C1NC[C@@H](CCCCN2C[C@H](Cc3ccccc3)N(CC3CCCCC3)C(=O)C2=O)N(Cc2ccccc2)C1=O	15	x	x	36	x	x	x	x	x
Cc1ccc(C)c(N2CCN(C(=O)CCc3nc(-c4ccccc4Br)no3)CC2)c1	67*	x	x	4	x	32*	46	6	4
Cc1ccccc1CSCCC(=O)NCCC1=CCCCC1	53*	-1	-1	7	-11	8	39	3	5
O=C(Cc1ccc(Br)cc1)NNC(=O)Nc1ccc(Cl)cc1	3	1	2	2	-5	x	x	x	x
OC(c1ccccc1)(c1ccccc1)C1CCN(CCCOc2ccc(-c3ccc(F)cc3F)cc2)CC1	52*	x	x	35	x	42*	47	18*	35
CCN1C(=O)C2(C(C#N)=C(N)Oc3n[nH]c(-c4ccc(Cl)cc4)c32)c2ccccc21 (configuration not stated)	-10	1	0	1	-1	x	x	x	x
COC(=O)[C@]12C[C@H](CC(=O)NCC34CC5CC(CC(C5)C3)C4)C(=O)N(CCC3=CCCCC3)C1=C[C@H](C(C)(C)C)O[C@@H]2C	-38	x	x	0	x	x	x	x	x
CC1(c2ccc(OC(F)F)cc2)NC(=O)N(CC(=O)NC2CCCCC2)C1=O (configuration not stated)	9	5	6	20	-6	x	x	x	x
COc1ccccc1NC(=O)N(C)C[C@H]1OCc2cn(nn2)CCCC(=O)N([C@H](C)CO)C[C@@H]1C	6	x	x	1	x	x	x	x	x
COc1cc(C(=O)Nc2cccc(-c3nnc(-c4ccco4)o3)c2)ccc1OC(C)=O	64*	-1	1	16	-8	26*	45	7	8
CN(C)c1ccc(C(C(=O)NCC2CCCO2)N(Cc2ccco2)C(=O)c2snc(C(N)=O)c2N)cc1 (configuration not stated)	67*	0	2	20	-22	34*	52*	9	11
CCCCN1C(=O)C(=O)NC[C@H]1Cc1cccc2ccccc12	-9	x	x	-1	x	x	x	x	x
CN1C(=O)[C@@]2(O[C@H]3c4ccccc4C=CN3C3=C2C(=O)CCC3)c2ccccc21	-10	x	x	2	x	x	x	x	x
COc1cccc(NC(=O)CN(C)C(=O)c2cc(-c3ccc(F)cc3)nc3ccccc23)c1	75*	-1	1	6	-12	40*	60*	9	5
SMILES	TAAR1 antagonist	OXTR ag	V1R ag counter	TAAR1 agonist	OXTR potentiator	TAAR1 nonsel count	TAAR1 ant conf	Ga16 nonsel ag	TAAR1 ag counter
O=C1c2ccccc2-c2onc3ccc(N4CCCC4)c1c23	40	x	x	35	x	x	x	x	x
Cn1c(N)c(C(=O)COC(=O)CNC(=O)c2ccccc2Cl)c(=O)n(C)c1=O	-27	0	1	3	2	x	x	x	x
COC(=O)c1ccc2nc(-c3ccc(Cl)cc3)c(Cc3ccccc3)n2c1	-2	x	x	0	x	x	x	x	x
COc1ccc(C(C)(C)C)cc1N1C(=O)[C@@H]2CSCCS(=O)(=O)N2C1=O	-1	x	x	-1	x	x	x	x	x
COc1ccc(Cl)cc1NC(=O)CN(C)C(=O)c1cn(-c2ccccc2)nc1-c1cccnc1	58*	-1	2	13	-10	33*	47	7	5
CCCCCCCCN1C(=O)[C@@H](CC(=O)NCCC(C)C)C[C@@]2(C(=O)OC)C1=C[C@H](C1CCCC1)O[C@@H]2C	-29	x	x	-1	x	x	x	x	x
COc1cccc(NC(=O)Nc2ccc(C(C)(C)C)cc2)c1	87*	x	x	13	x	51*	76*	14*	13
Cc1nnc(SCC(=O)Nc2nsc(-c3ccc(C(C)(C)C)cc3)n2)s1	59*	-1	4	2	-7	32*	39	7	4
COc1cc2c(C)nc3c(c(C)nn3-c3ccccc3)c2cc1OC	-20	2	0	0	-4	x	x	x	x
COc1ccc([C@H]2CC(=O)C=C(c3ccc(CNC(=O)OC(C)(C)C)cc3)C2)cc1	83*	9	7	19	-11	47*	68*	12*	8
Cc1ccccc1NC(NC(=O)c1cccs1)C(Cl)(Cl)Cl (configuration not stated)	52*	1	0	13	-5	20	38	13*	16
COc1cccc(OC)c1C(=O)Nc1cccc(S(=O)(=O)Nc2ccccc2Cl)c1	7	0	2	5	-6	x	x	x	x
